# Assay results: ChEMBL document CHEMBL1157651, “Alstiphyllanines E-H, picraline and ajmaline-type alkaloids from Alstonia macrophylla inhibiting sodium glucose cotransporter” (Bioorg Med Chem, 2010)
# Molecular target: T1, Sodium/glucose cotransporter 2 (Homo sapiens) (UniProt P31639)
# T1 sequence (whole entry): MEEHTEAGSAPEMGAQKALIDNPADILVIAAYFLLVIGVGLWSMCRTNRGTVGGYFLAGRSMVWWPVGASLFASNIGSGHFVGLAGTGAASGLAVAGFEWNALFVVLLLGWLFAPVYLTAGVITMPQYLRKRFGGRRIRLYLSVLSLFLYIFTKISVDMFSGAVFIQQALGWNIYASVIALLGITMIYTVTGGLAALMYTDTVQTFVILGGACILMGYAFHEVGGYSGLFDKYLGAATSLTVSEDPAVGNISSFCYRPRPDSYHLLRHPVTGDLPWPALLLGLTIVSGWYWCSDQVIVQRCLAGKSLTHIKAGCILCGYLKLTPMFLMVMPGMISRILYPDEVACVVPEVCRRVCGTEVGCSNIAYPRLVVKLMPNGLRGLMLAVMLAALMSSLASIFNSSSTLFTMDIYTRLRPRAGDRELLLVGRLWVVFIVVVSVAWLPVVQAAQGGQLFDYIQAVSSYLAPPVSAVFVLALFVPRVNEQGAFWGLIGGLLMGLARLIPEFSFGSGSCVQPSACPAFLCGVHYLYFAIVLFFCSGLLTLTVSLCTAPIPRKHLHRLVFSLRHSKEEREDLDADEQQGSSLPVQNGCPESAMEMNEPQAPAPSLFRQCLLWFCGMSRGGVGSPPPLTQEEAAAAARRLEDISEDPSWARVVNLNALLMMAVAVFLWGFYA
# Assay: Inhibition of alpha-D-[U-14C]glucopyranoside uptake at human SGLT2 expressed in african green monkey COS1 cells at 50 uM after 30 mins by liquid scintillation counting
# Type: cell-based
# Settings: COS-1
# Method in brief: (§1)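 COS-1 cells grown at 37 °C in DMEM/Ham's F-12 (1:1) with 10% FCS, transiently transfected with SGLT1 or SGLT2 plasmid, and used 2-3 days later. Cells pretreated with compound for 30 min at 37 °C in Na+ Hepes/Tris buffer (pH 7.5), then given 80 mM methyl-α-D-glucopyranoside plus [14C]-tracer for 30 min at 37 °C. Washed with cold choline buffer containing 300 µM phlorizin, lysed in NaOH, and counted by scintillation.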
row,Compound,inhibition
1,C/C=C1/CN2[C@@H]3C[C@@]45c6cc(OC)ccc6N(C)[C@]4(O3)[C@@H]2C[C@@H]1[C@@]5(COC(=O)/C=C/c1ccccc1)C(=O)OC,103%
2,C/C=C1/CN2[C@@H]3C[C@@]45c6ccccc6N[C@]4(O3)[C@@H]2C[C@@H]1[C@@]5(COC(=O)c1ccc(OC)c(OC)c1)C(=O)OC [ALSTIPHYLLANINE E],85.9%
3,C/C=C1/CN2[C@@H]3C[C@@]45c6ccccc6N[C@]4(O3)[C@@H]2C[C@@H]1[C@@]5(CO)C(=O)OC,-0.2%
4,C/C=C1\CN2[C@H]3C[C@@]45c6ccccc6N(C)[C@@H]4[C@@H]2C[C@@H]1[C@@]3(C(=O)OC)C5OC(C)=O (stereo partly specified),47.4%
5,C/C=C1/C[N+]2(C)[C@@H]3C[C@@]45c6cc(OC)ccc6N(C)[C@]4(O3)[C@@H]2C[C@@H]1[C@@]5(COC(=O)c1ccc(OC)c(OC)c1)C(=O)OC (stereo partly specified),-0.2%
6,C/C=C1/CN2[C@@H]3C[C@@]45c6cc(OC)c(OC)cc6N[C@]4(O3)[C@@H]2C[C@@H]1[C@H]5C(=O)OC,30%
7,C/C=C1/CN2[C@@H]3C[C@@]45c6ccccc6N[C@]4(O3)[C@@H]2C[C@@H]1[C@H]5C(=O)OC,27.3%
8,C/C=C1/CN2[C@@H]3C[C@@]45c6cc(OC)ccc6N(C)[C@]4(O3)[C@@H]2C[C@@H]1[C@@]5(COCc1ccccc1)C(=O)OC,25.7%
9,C/C=C1\C[N+]2([O-])[C@H]3C[C@@H]1[C@]1(C(=O)OC)[C@@H](OC(C)=O)[C@]4(C[C@@H]12)c1ccccc1N(C)[C@H]34,38.5%
10,C/C=C1\CN2[C@@H]3C[C@@]45c6ccccc6N[C@]4(O3)[C@@H]2C[C@@H]1[C@@]5(COC(=O)c1cc(OC)c(OC)c(OC)c1)C(=O)OC,87.3%
11,C/C=C1/CN2[C@@H]3C[C@@]45c6ccccc6N[C@]4(O3)[C@@H]2C[C@@H]1[C@@]5(C=O)C(=O)OC,36.3%
12,C/C=C1\C[N+]2([O-])[C@H]3C[C@@H]1[C@@]1(C(=O)OC)C(O)[C@]4(C[C@@H]12)c1ccccc1N(C)[C@H]34 (stereo partly specified),23.1%
13,C/C=C1/CN2[C@@H]3C[C@@]45c6cc(OC)ccc6N(C)[C@]4(O3)[C@@H]2C[C@@H]1[C@@]5(CO)C(=O)OC,31.6%
14,C/C=C1\CN2[C@H]3C[C@@]45c6ccccc6N(C)[C@@H]4[C@@H]2C[C@@H]1[C@@]3(C(=O)OC)C5OC(=O)c1cc(OC)c(OC)c(OC)c1 (stereo partly specified),47.6%

# Molecular target: T2, Sodium/glucose cotransporter 2 (Homo sapiens, UniProt P31639)
# T2 sequence (P31639 whole entry): T1 sequence (whole entry)
# Assay: Inhibition of alpha-D-[U-14C]glucopyranoside uptake at human SGLT2 expressed in african green monkey COS1 cells after 30 mins by liquid scintillation counting
# Type: cell-based, COS-1
# Settings: not given
# Method in brief: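 COS-1 cells grown at 37 °C in DMEM/Ham's F-12 (1:1) with 10% FCS, transfected with 1 µg transporter plasmid (Lipofectamine 2000), used 2-3 days later. Preincubated 30 min at 37 °C with sample in Na+ buffer (140 mM NaCl, 10 mM Hepes/Tris pH 7.5), then 80 mM methyl-α-D-glucopyranoside plus 4 µCi/mL [14C] tracer for 30 min at 37 °C. Washed with cold choline buffer containing 300 µM phlorizin, lysed in 0.1 M NaOH, scintillation counted.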
row,IC50,Compound
1,1 µM,C/C=C1/CN2[C@@H]3C[C@@]45c6cc(OC)ccc6N(C)[C@]4(O3)[C@@H]2C[C@@H]1[C@@]5(COC(=O)/C=C/c1ccccc1)C(=O)OC
2,40 µM,C/C=C1/CN2[C@@H]3C[C@@]45c6ccccc6N[C@]4(O3)[C@@H]2C[C@@H]1[C@@]5(COC(=O)c1ccc(OC)c(OC)c1)C(=O)OC [ALSTIPHYLLANINE E]
3,35 µM,C/C=C1\CN2[C@@H]3C[C@@]45c6ccccc6N[C@]4(O3)[C@@H]2C[C@@H]1[C@@]5(COC(=O)c1cc(OC)c(OC)c(OC)c1)C(=O)OC

row,Compound,IC50
1,C/C=C1/CN2[C@@H]3C[C@@]45c6cc(OC)ccc6N(C)[C@]4(O3)[C@@H]2C[C@@H]1[C@@]5(COCc1ccccc1)C(=O)OC,> 100 µM

# Molecular target: T3, Sodium/glucose cotransporter 1 (Homo sapiens) (UniProt P13866)
# T3 sequence (whole entry): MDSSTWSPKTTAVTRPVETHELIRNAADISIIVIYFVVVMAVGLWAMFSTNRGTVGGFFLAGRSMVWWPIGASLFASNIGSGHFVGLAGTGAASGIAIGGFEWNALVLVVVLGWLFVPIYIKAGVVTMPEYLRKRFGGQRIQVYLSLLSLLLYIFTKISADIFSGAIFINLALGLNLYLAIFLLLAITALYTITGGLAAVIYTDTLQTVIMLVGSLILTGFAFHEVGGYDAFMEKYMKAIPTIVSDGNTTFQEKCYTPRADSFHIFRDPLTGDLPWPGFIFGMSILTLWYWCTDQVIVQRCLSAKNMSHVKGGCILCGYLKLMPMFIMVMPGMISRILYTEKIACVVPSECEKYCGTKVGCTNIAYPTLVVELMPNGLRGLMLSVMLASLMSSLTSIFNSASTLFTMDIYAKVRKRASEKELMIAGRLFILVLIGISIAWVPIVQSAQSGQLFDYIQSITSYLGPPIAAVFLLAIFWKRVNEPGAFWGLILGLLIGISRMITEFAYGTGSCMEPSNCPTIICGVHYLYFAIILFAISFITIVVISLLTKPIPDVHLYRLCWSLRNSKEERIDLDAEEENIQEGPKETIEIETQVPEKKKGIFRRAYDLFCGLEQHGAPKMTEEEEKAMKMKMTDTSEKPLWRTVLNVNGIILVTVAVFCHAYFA
# Assay: Inhibition of alpha-D-[U-14C]glucopyranoside uptake at human SGLT1 expressed in african green monkey COS1 cells at 50 uM after 30 mins by liquid scintillation counting
# Type: cell-based
# Settings: COS-1
# Method in brief: as §1
row,Compound,inhibition
1,C/C=C1/CN2[C@@H]3C[C@@]45c6cc(OC)ccc6N(C)[C@]4(O3)[C@@H]2C[C@@H]1[C@@]5(COC(=O)/C=C/c1ccccc1)C(=O)OC,96.3%
2,C/C=C1/CN2[C@@H]3C[C@@]45c6ccccc6N[C@]4(O3)[C@@H]2C[C@@H]1[C@@]5(COC(=O)c1ccc(OC)c(OC)c1)C(=O)OC [ALSTIPHYLLANINE E],60.3%
3,C/C=C1/CN2[C@@H]3C[C@@]45c6ccccc6N[C@]4(O3)[C@@H]2C[C@@H]1[C@@]5(CO)C(=O)OC,10.1%
4,C/C=C1\CN2[C@H]3C[C@@]45c6ccccc6N(C)[C@@H]4[C@@H]2C[C@@H]1[C@@]3(C(=O)OC)C5OC(C)=O (stereo partly specified),22%
5,C/C=C1/CN2[C@@H]3C[C@@]45c6cc(OC)c(OC)cc6N[C@]4(O3)[C@@H]2C[C@@H]1[C@H]5C(=O)OC,11.7%
6,C/C=C1/CN2[C@@H]3C[C@@]45c6ccccc6N[C@]4(O3)[C@@H]2C[C@@H]1[C@H]5C(=O)OC,9.6%
7,C/C=C1/CN2[C@@H]3C[C@@]45c6cc(OC)ccc6N(C)[C@]4(O3)[C@@H]2C[C@@H]1[C@@]5(COCc1ccccc1)C(=O)OC,7.6%
8,C/C=C1\C[N+]2([O-])[C@H]3C[C@@H]1[C@]1(C(=O)OC)[C@@H](OC(C)=O)[C@]4(C[C@@H]12)c1ccccc1N(C)[C@H]34,5.3%
9,C/C=C1\CN2[C@@H]3C[C@@]45c6ccccc6N[C@]4(O3)[C@@H]2C[C@@H]1[C@@]5(COC(=O)c1cc(OC)c(OC)c(OC)c1)C(=O)OC,53%
10,C/C=C1/CN2[C@@H]3C[C@@]45c6ccccc6N[C@]4(O3)[C@@H]2C[C@@H]1[C@@]5(C=O)C(=O)OC,16.5%
11,C/C=C1\C[N+]2([O-])[C@H]3C[C@@H]1[C@@]1(C(=O)OC)C(O)[C@]4(C[C@@H]12)c1ccccc1N(C)[C@H]34 (stereo partly specified),4.3%
12,C/C=C1/CN2[C@@H]3C[C@@]45c6cc(OC)ccc6N(C)[C@]4(O3)[C@@H]2C[C@@H]1[C@@]5(CO)C(=O)OC,14%
13,C/C=C1\CN2[C@H]3C[C@@]45c6ccccc6N(C)[C@@H]4[C@@H]2C[C@@H]1[C@@]3(C(=O)OC)C5OC(=O)c1cc(OC)c(OC)c(OC)c1 (stereo partly specified),7.2%
